# Assay results as given in PMC6105387 (Journal of clinical pharmacology, 2018).
# Legend:
# [1] = Population pharmacokinetic model; assay type: in vivo, human
# Procedure, shortened: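 Whole blood sampled 0–12 h post-dose and assayed by chemiluminescent microparticle immunoassay. Compartment models with first-order absorption; between-subject variability exponential, log-normal; categorical covariates as fractional change. Precision from 1000 bootstrap replicates (median, 95% percentile).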
# [2] = metabolites excreted through the biliary route; cited from earlier work
compound,measurement,setting,value
"C=CC[C@@H]1/C=C(\C)C[C@H](C)C[C@H](OC)[C@H]2O[C@@](O)(C(=O)C(=O)N3CCCC[C@H]3C(=O)O[C@H](/C(C)=C/[C@@H]3CC[C@@H](O)[C@H](OC)C3)[C@H](C)[C@@H](O)CC1=O)[C@H](C)C[C@@H]2OC [tacrolimus, Tacrolimus]",magnitude of BSV on CL/F,[1]; after inclusion of covariates,37%
same,magnitude of BSV on V/F,[1]; after inclusion of covariates,76.7%
same,"Individual base model estimated apparent clearance CL/F, mean",[1]; extensive metabolizers (CEMCYP3A5),45.0 L/h
same,"Individual base model estimated apparent clearance CL/F, mean",[1]; intermediate metabolizers (CIMCYP3A5),29.5 L/h
same,"Individual base model estimated apparent clearance CL/F, mean",[1]; poor metabolizers (CPMCYP3A5),19.8 L/h
same,magnitude of BSV on CL/F,[1]; before inclusion of covariates,46.6%
same,magnitude of BSV on V/F,[1]; before inclusion of covariates,83.2%
same,increase in CL/F compared to cPMCYP3A5,[1]; cEMCYP3A5,~2 fold
same,Typical value of CL/F,"[1]; cEMCYP3A5, final model",44.3 L.hr^1
same,increase in CL/F compared to cPMCYP3A5,[1]; cIMCYP3A5,~1.5 fold
same,Typical value of CL/F,"[1]; cIMCYP3A5, final model",28.6 L.hr^1
same,Typical value of CL/F,"[1]; cPMCYP3A5, final model",19.7 L.hr^1
same,"BSV CL/F - η1, between-subject variability, estimate",[1]; final model,37.0 CV%
same,"BSV CLp/F - η3, between-subject variability, estimate",[1]; final model,48.6 CV%
same,"BSV V/F - η2, between-subject variability, estimate",[1]; final model,76.7 CV%
same,"BSV ka - η4, between-subject variability, estimate",[1]; final model,69.4 CV%
same,"Lag time - θlag, estimate",[1]; final model,0.828 h
same,"Residual variability, proportional error - ε1, estimate",[1]; final model,9.00
same,"ka - θka, absorption rate, estimate",[1]; final model,4.21 h⁻¹
same,Vd/F,"[1]; human, whole blood, oral",234 L
same,clearance,"[1]; human, whole blood, oral, 2.5 mg",328 mL/min
same,clearance,"[1]; human, whole blood, oral, 3.9 mg",477 mL/min
same,clearance,"[1]; human, whole blood, oral, 5.7 mg",738 mL/min
same,"BSV V/F - η2, bootstrap median",[1]; nonparametric bootstrap n=1000,76.0 CV%
same,"BSV ka - η4, bootstrap median",[1]; nonparametric bootstrap n=1000,68.6 CV%
same,"Lag time - θlag, bootstrap median",[1]; nonparametric bootstrap n=1000,0.830 h
same,"Residual variability, proportional error - ε1, bootstrap median",[1]; nonparametric bootstrap n=1000,8.90
same,"V/F - θV/F, bootstrap median",[1]; nonparametric bootstrap n=1000,231 L
same,"Vp/F - θVp/F, bootstrap median",[1]; nonparametric bootstrap n=1000,404 L
same,"ka - θka, bootstrap median",[1]; nonparametric bootstrap n=1000,4.14 h⁻¹
same,"CL/F - θCL/F, bootstrap median","[1]; nonparametric bootstrap n=1000, poor metabolizers",19.6 L/h
same,parent drug remaining unchanged,[2],less than 1%
